The nature of data set [1]: Metabolic stability in mouse liver microsomes assessed as compound remaining after 0.5 hr. The format is ADME, Microsome. The settings on record: read-out: Stability. The method, boiled down:
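Test compound incubated 0.5 h with mouse liver microsomes. Result given as percent of parent remaining.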

Data set [2] in a line: Oral bioavailability in mouse at 10 mg/kg. The format is ADME, organism-based. The following applies: in vivo.
Data set [3] can be described thus: 1-Octanol-phosphate buffered saline distribution coefficient, log D of the compound at pH 7.4. The format is physicochemical. The method, boiled down:
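logD measured by partitioning between 1-octanol and phosphate-buffered saline, pH 7.4.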

Data set [4] in a line: Volume of distribution in mouse at 1 mg/kg, iv. Format: ADME, organism-based. Also noted: dose 1 mg/kg, route intravenous. The settings on record: in vivo. In short, it runs like this: (§1)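 Single 1 mg/kg intravenous dose to mice in DMA/PG/(20% HPβCD in saline) 10/10/80. Values are the mean of two mice.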
Data set [5] has as its target Long-chain fatty acid transport protein 1 (Homo sapiens, UniProt Q6PCB7). Nature of the data set: Inhibition of human FLAG-tagged FATP1-mediated [1-14C] oleic acid conversion to [1-14C] oleoyl-CoA after 20 mins by scintillation counting analysis. The method, boiled down:
(§2)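 Purified FLAG-tagged human or mouse FATP1 run in a cell-free acyl-CoA synthetase assay. Protein incubated with 10 µM [1-14C]oleic acid, 0.5 mM ATP, 0.5 mM CoA, 5 mM MgCl2, 30 mM NaCl, 0.05% Triton X-100 and 2 mM DTT in 100 mM Tris-HCl pH 7.4 for 20 min at 37 °C. Free oleate removed by heptane washes. Aqueous-phase radioactivity counted by scintillation. FLAG-luciferase background subtracted. IC50 is the mean of n ≥ 2.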

Data set [6] can be described thus: Ratio of drug uptake in soleus muscle to plasma in mouse at 10 mg/kg, po after 1 week of repeated compound administration. Further details: dose 10 mg/kg, route oral. The format is ADME, organism-based. In short, it runs like this:
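Mice received repeated oral dosing at 10 mg/kg for 1 week. Soleus and plasma concentrations measured 3 h after dosing. Kp taken as the soleus-to-plasma ratio.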

Data set [7] is described as follows: Solubility in Japanese Pharmacopoeia first fluid. Format: physicochemical. The settings on record: pH 1.2.
Data set [8] relates to Mus musculus. Nature of the data set: In vivo inhibition of FATP1 in high-fat diet fed mouse assessed as decrease in triglyceride content in white gastrocnemius muscle at 1 to 100 mg/kg, po after 3 weeks.
In data set [9] the test system is Mus musculus. Nature of the data set: In vivo inhibition of FATP1 in high-fat diet fed mouse assessed as decrease in triglyceride content in liver at 1 to 100 mg/kg, po after 3 weeks.
Data set [10] can be described thus: AUC in mouse at 10 mg/kg, po. The settings on record: plasma. Also noted: dose 10 mg/kg, route oral. The format is ADME, organism-based. In short, it runs like this:
(§3)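 Single 10 mg/kg oral dose to mice in DMA/PG/(20% HPβCD in saline) 10/10/80. Values are the mean of three mice.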

The subject of data set [11] is Mus musculus. Nature of the data set: Free Cmax in mouse at 10 mg/kg, po. Format: ADME, organism-based. Also noted: dose 10 mg/kg, route oral. The settings on record: in vivo. The method, boiled down: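 Free Cmax calculated as plasma unbound fraction (%) multiplied against the […], from mice given 10 mg/kg orally in DMA/PG/(20% HPβCD/saline) 10/10/80, n = 3.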

Data set [12] can be described thus: Cmax in mouse at 10 mg/kg, po. The format is ADME, organism-based. Also noted: dose 10 mg/kg, route oral. The settings on record: in vivo. The method, boiled down: as §3
Data set [13] in a line: Fraction unbound in mouse plasma at 10 mg/kg, po. The format is ADME, organism-based. Further details: dose 10 mg/kg, route oral. In short, it runs like this:
(§4)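 Unbound fraction (%) measured in mouse plasma.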

Data set [14] can be described thus: Clearance in mouse at 1 mg/kg, iv. The settings on record: in vivo. Format: ADME, organism-based. Also noted: dose 1 mg/kg, route intravenous. In short, it runs like this:
as §1

Data set [15] can be described thus: Tmax in mouse at 10 mg/kg, po. Also noted: dose 10 mg/kg, route oral. The following applies: in vivo. The format is ADME, organism-based. In short, it runs like this: as §3
Data set [16] has as its system Mus musculus. Nature of the data set: In vivo inhibition of FATP1 in high-fat diet fed mouse assessed as decrease in triglyceride content in soleus muscle at 1 to 100 mg/kg, po after 3 weeks.
Data set [17] in a line: Solubility in Japanese Pharmacopoeia second fluid. Format: physicochemical. The settings on record: pH 6.8.
Data set [18] concerns the target Long-chain fatty acid transport protein 1 (Mus musculus, UniProt Q60714). As to the kind of experiment: Inhibition of mouse FLAG-tagged FATP1-mediated [1-14C] oleic acid conversion to [1-14C] oleoyl-CoA after 20 mins by scintillation counting analysis. In short, it runs like this:
as §2

Data set [19] relates to Mus musculus. Nature of the data set: In vivo inhibition of FATP1 in high-fat diet fed mouse assessed as decrease in triglyceride content in white gastrocnemius muscle at 10 to 100 mg/kg, po after 4 weeks. The format is functional, organism-based. The method, boiled down:
(§5)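 Mice kept on a high-fat diet for 4 weeks and given the compound orally at 3/10/30, 10/30/100 or 1/10/100 mg/kg. The 1–100 mg/kg series was run for 3 weeks. Triglyceride content measured in liver, white gastrocnemius and soleus, compared against HFD vehicle controls, P < 0.05.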

Data set [20] is described as follows: Volume of distribution in mouse at 5 mg/kg, iv. The format is ADME, organism-based. Also noted: dose 5 mg/kg, route intravenous. The following applies: in vivo.
In data set [21] the test system is Mus musculus. As to the kind of experiment: In vivo inhibition of FATP1 in high-fat diet fed mouse assessed as decrease in triglyceride content in liver at 10 to 100 mg/kg, po after 4 weeks. Format: functional, organism-based. The method, boiled down: as §5
A short description of data set [22]: Plasma protein binding in mouse at 10 mg/kg, po. Further details: dose 10 mg/kg, route oral. The format is ADME, organism-based. The following applies: read-out: PPB (converted). In short, it runs like this:
as §4

Data set [23] concerns Mus musculus. Nature of the data set: In vivo inhibition of FATP1 in high-fat diet fed mouse assessed as decrease in triglyceride content in soleus muscle at 10 to 100 mg/kg, po after 4 weeks. Format: functional, organism-based. The method, boiled down:
as §5

Data set [24] in a line: Clearance in mouse at 5 mg/kg, iv. Format: ADME, organism-based. Further details: dose 5 mg/kg, route intravenous. The settings on record: in vivo.
In data set [25] the test system is Mus musculus. Nature of the data set: In vivo inhibition of FATP1 in high-fat diet fed mouse assessed as decrease in triglyceride content in liver at 3 to 30 mg/kg, po after 4 weeks. The format is functional, organism-based. The method, boiled down: as §5
The subject of data set [26] is Mus musculus. As to the kind of experiment: In vivo inhibition of FATP1 in high-fat diet fed mouse assessed as decrease in triglyceride content in white gastrocnemius muscle at 3 to 30 mg/kg, po after 4 weeks. The format is functional, organism-based. In short, it runs like this:
as §5

The test system of data set [27] is Mus musculus. As to the kind of experiment: In vivo inhibition of FATP1 in high-fat diet fed mouse assessed as decrease in triglyceride content in soleus muscle at 3 to 30 mg/kg, po after 4 weeks. The format is functional, organism-based. The method, boiled down: as §5

SMILES strings stand for the structures. pIC50: −log10 of the molar value. ≈ marks a conversion by molar mass, not a printed value. Calls of active or inactive are those of the source. The rule behind the calls is not given here.

Chain of Long-chain fatty acid transport protein 1 (Homo sapiens, UniProt Q6PCB7) (Q6PCB7 whole entry): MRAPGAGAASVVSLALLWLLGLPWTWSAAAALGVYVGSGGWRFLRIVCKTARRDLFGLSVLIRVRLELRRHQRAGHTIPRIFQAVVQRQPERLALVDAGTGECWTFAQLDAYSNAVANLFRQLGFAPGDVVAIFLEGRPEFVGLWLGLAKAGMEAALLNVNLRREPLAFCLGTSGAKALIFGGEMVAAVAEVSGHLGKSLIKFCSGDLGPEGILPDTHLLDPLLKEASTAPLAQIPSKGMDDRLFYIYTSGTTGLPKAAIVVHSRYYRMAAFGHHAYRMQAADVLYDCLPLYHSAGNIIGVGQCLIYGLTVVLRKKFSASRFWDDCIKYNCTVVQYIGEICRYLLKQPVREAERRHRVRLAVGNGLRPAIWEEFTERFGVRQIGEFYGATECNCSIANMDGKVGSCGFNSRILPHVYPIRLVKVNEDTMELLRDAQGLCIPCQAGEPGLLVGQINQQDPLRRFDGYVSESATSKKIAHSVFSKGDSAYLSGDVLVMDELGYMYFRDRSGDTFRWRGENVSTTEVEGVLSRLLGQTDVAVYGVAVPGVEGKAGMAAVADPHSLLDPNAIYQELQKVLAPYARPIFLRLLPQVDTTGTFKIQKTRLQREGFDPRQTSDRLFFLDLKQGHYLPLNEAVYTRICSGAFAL
Chain of Long-chain fatty acid transport protein 1 (Mus musculus, UniProt Q60714) (Q60714 whole entry): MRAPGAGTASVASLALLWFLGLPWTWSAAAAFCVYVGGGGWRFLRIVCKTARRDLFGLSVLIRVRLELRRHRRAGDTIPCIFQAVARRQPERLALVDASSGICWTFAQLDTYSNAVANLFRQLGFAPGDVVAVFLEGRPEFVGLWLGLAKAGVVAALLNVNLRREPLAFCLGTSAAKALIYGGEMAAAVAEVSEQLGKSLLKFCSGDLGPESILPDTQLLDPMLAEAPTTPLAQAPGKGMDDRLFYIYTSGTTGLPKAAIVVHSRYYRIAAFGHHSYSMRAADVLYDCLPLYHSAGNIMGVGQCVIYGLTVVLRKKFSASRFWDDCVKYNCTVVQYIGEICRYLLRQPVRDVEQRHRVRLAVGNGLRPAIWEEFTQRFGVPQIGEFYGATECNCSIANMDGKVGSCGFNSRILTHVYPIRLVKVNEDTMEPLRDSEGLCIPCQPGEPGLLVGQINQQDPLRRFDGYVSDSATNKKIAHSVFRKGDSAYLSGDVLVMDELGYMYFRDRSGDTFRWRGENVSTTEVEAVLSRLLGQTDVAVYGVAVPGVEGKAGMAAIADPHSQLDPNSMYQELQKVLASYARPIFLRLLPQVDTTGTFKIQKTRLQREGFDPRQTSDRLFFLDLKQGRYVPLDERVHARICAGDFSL

Take `O=C(CN1CCN(c2ccc(F)cn2)CC1)Nc1nc2c(s1)CCCC2`: the remaining at 0.5 h in data set [1] was 63%. In [2], this compound returned a bioavailability of 100%. For the same compound, in [3], the logD was determined as 4.1. The Vd in data set [4] stood at 0.57 L/kg. For the same compound, the pIC50 in [5] was 7.34; in [18] it was 6.22. Further, the Kp at 168 h in data set [6] amounted to 0.03. Moreover, the results for the solubility in data set [7] and in [17] were 700 µg/mL (≈ 1860 µM) and 2.4 µg/mL (≈ 6.39 µM), respectively. Besides, the inhibition entry in the data set with Mus musculus [8], in the data set with Mus musculus [9] and with Mus musculus [16] was “inactive” each time. The area under the curve (AUC) in [10] turned out to be 36000 ng·h/mL. For the same compound, the fCmax with Mus musculus [11] turned out to be 0.0083 µg/mL. The compound also displayed a Cmax in data set [12] of 5500 ng/mL. Besides, the fraction unbound in data set [13] was determined as 0.0015. The compound further returned a clearance in [14] of 5 mL/min/kg. Moreover, the Tmax in data set [15] was 19.8 min.
As to `CC1CCc2sc(NC(=O)CN3CCN(c4ccc(F)cc4)CC3)nc2C1` (centres undefined), in [1], the remaining at 0.5 h came to 30%. In [2], this compound yielded a bioavailability of 62%. The pH-dependent lipophilicity (logD) in data set [3] is 5.1. The values for the pIC50 in data set [5] and in data set [18] were 7.59 and 5.29, respectively. Besides, the Kp at 168 h in data set [6] amounted to 0.33. Besides, the solubility turned out to be 540 µg/mL (≈ 1390 µM) in data set [7] and 0.7 µg/mL (≈ 1.8 µM) in data set [17]. In [10], the AUC stood at 2300 ng·h/mL. This compound also displayed a fCmax in the data set with Mus musculus [11] of 0.0077 µg/mL. Moreover, the inhibition result in the data set on Mus musculus [19], with Mus musculus [21] and in the data set with Mus musculus [23] was “inactive” each time. This compound also came in with a maximum concentration (Cmax) in data set [12] of 1800 ng/mL. Moreover, the Vd in data set [20] was 1.5 L/kg. Moreover, the fraction unbound in [13] and in data set [22] was 0.0043 each time. The Tmax in data set [15] came out at 15 min. In addition, in data set [24], the clearance amounted to 46 mL/min/kg.
For `O=C(CN1CCN(c2ccc(F)cc2)CC1)Nc1nc2c(o1)CCCC2`, the remaining at 0.5 h in data set [1] came out at 53%. For the same compound, in [3], the logD turned out to be 3. Besides, the pIC50 is 6.74 in data set [5] and 5.27 in data set [18].
Taken in the same sequence, the figures for `CN(C(=O)CN1CCN(c2ccc(F)cn2)CC1)c1nc2c(s1)CCCC2` were 65%, 3.9, 7.39 and 6.21.
Taken in the same sequence, the figures for `O=C(CN1CCN(c2ccc(F)cn2)CC1)c1coc2ccccc12` were 76%, 3.9, 6.33 and 5.72.
Taken in the same sequence, the figures for `Cc1nc(NC(=O)CN2CCN(c3ccc(F)cc3)CC2)sc1C` were 56%, 3.7, 6.37 and 5.77.
With `O=C(CN1CCN(c2ccc(F)cn2)CC1)c1cnn2ccccc12`, in [1], the remaining at 0.5 h worked out at 84%. In data set [3], this compound showed a logD of 2.5. For the same compound, the negative-log IC50 (pIC50) in data set [5] is 6.48; in data set [18], 5.96.
Take `O=C(CN1CCN(c2ccc(F)cn2)CC1)c1cnc2n1CCCC2`: the remaining at 0.5 h in data set [1] worked out at 86%. For the same compound, the logD in [3] is 2.1. Moreover, the pIC50 is 7.00 in [5] and 6.80 in data set [18].
Take `Cc1nc2ccccn2c1C(=O)CN1CCN(c2ccc(F)cn2)CC1`: the remaining at 0.5 h in data set [1] was 52%. Besides, the bioavailability in [2] was 21%. The inhibition entry in the data set with Mus musculus [25], in the data set on Mus musculus [26] and in the data set with Mus musculus [27] was “inactive” each time. Also, the logD in data set [3] turned out to be 2.8. For the same compound, the Vd in data set [4] turned out to be 0.2 L/kg. Further, the values for the pIC50 in [5] and in data set [18] were 6.37 and 6.41, respectively. The Kp at 168 h in [6] worked out at 1.1. Besides, the solubility is > 700 µg/mL in data set [7] and 350 µg/mL (≈ 990 µM) in data set [17]. The same compound gave an AUC in data set [10] of 5500 ng·h/mL. In the data set with Mus musculus [11], this compound displayed a fCmax of 0.61 µg/mL. In addition, the Cmax in data set [12] was determined as 2200 ng/mL. Further, the fraction unbound in data set [13] stood at 0.275. In addition, in data set [14], the clearance worked out at 6.4 mL/min/kg. Further, in data set [15], the Tmax amounted to 19.8 min.

The record behind these values is ChEMBL document CHEMBL2375259, “Arylpiperazines as fatty acid transport protein 1 (FATP1) inhibitors with improved potency and pharmacokinetic properties” (Bioorg Med Chem Lett, 2013).
